Results taken from ChEMBL document CHEMBL3763041, “Design and synthesis of new imidazo[1,2-a]pyridine and imidazo[1,2-a]pyrazine derivatives with antiproliferative activity against melanoma cells” (Eur J Med Chem, 2016).

How the values were obtained:
[1] = Antiproliferative activity against human A375P cells expressing BRAF V600E mutant after 72 hrs by CellTiter-Glo assay; format: functional, cell-based
[2] = biological target: Serine/threonine-protein kinase B-raf (Homo sapiens, UniProt P15056); test: Inhibition of wild-type B-Raf (unknown origin) using MEK1 K97M as substrate preincubated for 90 mins followed by substrate addition measured after 1 hr by fluorescence polarization assay
Chain of Serine/threonine-protein kinase B-raf (Homo sapiens, UniProt P15056) (P15056 whole entry): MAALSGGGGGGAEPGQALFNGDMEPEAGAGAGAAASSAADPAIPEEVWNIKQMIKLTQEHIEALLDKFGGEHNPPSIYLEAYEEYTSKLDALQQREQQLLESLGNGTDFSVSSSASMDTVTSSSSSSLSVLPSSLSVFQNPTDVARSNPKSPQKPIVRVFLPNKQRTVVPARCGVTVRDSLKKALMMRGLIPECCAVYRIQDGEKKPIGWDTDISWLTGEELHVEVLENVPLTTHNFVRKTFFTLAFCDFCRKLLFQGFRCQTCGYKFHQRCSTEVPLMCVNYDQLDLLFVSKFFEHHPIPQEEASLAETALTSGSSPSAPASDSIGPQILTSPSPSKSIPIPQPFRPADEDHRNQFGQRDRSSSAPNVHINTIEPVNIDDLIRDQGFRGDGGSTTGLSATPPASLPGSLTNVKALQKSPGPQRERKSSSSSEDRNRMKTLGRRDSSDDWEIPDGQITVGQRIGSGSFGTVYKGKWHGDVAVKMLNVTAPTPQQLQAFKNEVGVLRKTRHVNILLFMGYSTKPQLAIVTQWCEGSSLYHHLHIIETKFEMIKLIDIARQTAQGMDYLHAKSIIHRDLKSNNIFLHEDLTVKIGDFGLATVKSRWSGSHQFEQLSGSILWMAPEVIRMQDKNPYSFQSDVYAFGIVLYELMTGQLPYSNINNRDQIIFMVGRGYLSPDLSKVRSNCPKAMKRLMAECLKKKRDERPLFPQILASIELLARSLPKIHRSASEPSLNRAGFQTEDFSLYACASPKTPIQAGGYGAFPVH
Summary of the method: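 After ATP-containing solution was added, the reaction ran 1 h at room temperature. It was stopped with ADP detection mix (EDTA, ADP² antibody, 3 nM ADP Alexa633 tracer).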

[3] = biological target: Serine/threonine-protein kinase B-raf (Homo sapiens, UniProt P15056, V600E); test: Inhibition of B-Raf V600E mutant (unknown origin) using MEK1 K97M as substrate preincubated for 90 mins followed by substrate addition measured after 1 hr by fluorescence polarization assay
Chain of Serine/threonine-protein kinase B-raf (Homo sapiens, UniProt P15056, V600E) (P15056 2-766 V600E limits assumed): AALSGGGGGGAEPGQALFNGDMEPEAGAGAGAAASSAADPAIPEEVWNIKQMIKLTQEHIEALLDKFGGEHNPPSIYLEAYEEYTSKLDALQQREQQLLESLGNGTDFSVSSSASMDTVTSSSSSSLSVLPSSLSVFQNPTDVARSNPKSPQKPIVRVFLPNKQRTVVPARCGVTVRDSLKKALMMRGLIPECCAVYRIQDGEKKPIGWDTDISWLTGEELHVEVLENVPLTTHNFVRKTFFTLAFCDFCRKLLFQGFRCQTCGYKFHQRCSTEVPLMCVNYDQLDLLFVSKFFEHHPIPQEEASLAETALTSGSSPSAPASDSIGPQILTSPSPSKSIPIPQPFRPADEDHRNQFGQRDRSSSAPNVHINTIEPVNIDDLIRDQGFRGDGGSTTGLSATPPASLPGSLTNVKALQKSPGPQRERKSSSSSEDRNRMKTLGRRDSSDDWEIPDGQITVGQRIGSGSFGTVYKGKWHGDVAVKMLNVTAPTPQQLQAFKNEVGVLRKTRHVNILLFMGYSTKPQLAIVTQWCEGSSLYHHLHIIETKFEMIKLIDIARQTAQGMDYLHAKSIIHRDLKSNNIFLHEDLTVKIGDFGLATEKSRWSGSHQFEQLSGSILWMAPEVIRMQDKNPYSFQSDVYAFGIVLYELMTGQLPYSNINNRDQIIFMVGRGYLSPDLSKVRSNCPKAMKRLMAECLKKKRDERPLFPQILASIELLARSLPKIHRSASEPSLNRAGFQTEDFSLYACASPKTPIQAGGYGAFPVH
Summary of the method: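 Reactions used 30 nM B-Raf(V600E) enzyme with MEK1 K97M substrate. Kinase reaction ran 1 h at room temperature after ATP-containing solution was added. It was stopped with ADP detection mix (20 mM HEPES pH 7.5, 40 mM EDTA, 10 mM MgCl₂, 0.02% Brij 35, ADP² antibody, 3 nM ADP Alexa633 tracer).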

[4] = Antiproliferative activity against human HCT116 cells after 72 hrs by CellTiter-Glo assay; format: functional, cell-based; details: HCT-116, 72 h
A549 = test: Antiproliferative activity against human A549 cells after 72 hrs by CellTiter-Glo assay; format: functional, cell-based; details: A549, 72 h
NCI-H358 = test: Antiproliferative activity against human NCI-H358 cells after 72 hrs by CellTiter-Glo assay; format: functional, cell-based; details: NCI-H358, 72 h
[5] = Antiproliferative activity against human HKE3 cells after 72 hrs by CellTiter-Glo assay; format: functional, cell-based; details: HKE3, 72 h
[6] = Antiproliferative activity against human PC-9ER cells after 72 hrs by CellTiter-Glo assay; format: functional, cell-based
[7] = Antiproliferative activity against human PC9 cells after 72 hrs by CellTiter-Glo assay; format: functional, cell-based; details: PC-9, 72 h

Question: With `O=C(Nc1cccc(-c2cnc3c(NC(=O)c4ccc(Br)cc4)nccn23)c1)Nc1ccc(F)cc1F` as the compound, how does the IC50 [1] read?
Answer: 3750 nM

Question: Which IC50 [1] does the source give for `O=C(Nc1cccc(-c2cnc3c(NC(=O)c4cc(C(F)(F)F)cc(C(F)(F)F)c4)nccn23)c1)Nc1ccc(F)cc1F` here?
Answer: 110 nM

Question: With `O=C(Nc1cccc(-c2cnc3c(NC(=O)c4ccc(F)c(C(F)(F)F)c4)nccn23)c1)Nc1ccc(F)cc1F` as the compound, how does the IC50 [1] read?
Answer: 410 nM

Question: With `O=C(Nc1cccc(-c2cnc3c(NC(=O)c4cccc(C(F)(F)F)c4)nccn23)c1)Nc1ccc(Cl)c(C(F)(F)F)c1` as the compound, how does the IC50 [1] read?
Answer: 560 nM

Question: Which results are given for `O=C(Nc1cccc(-c2cnc3c(NC(=O)c4ccc(F)c(C(F)(F)F)c4)nccn23)c1)Nc1ccc(Cl)c(C(F)(F)F)c1`?
Answer: IC50 [2]: > 12500 nM; IC50 [3]: 5010 nM; IC50 [1]: 60 nM

Question: For `O=C(Nc1cccc(-c2cnc3c(NC(=O)c4ccc(C(F)(F)F)cc4)nccn23)c1)Nc1ccc(Cl)c(C(F)(F)F)c1`, which IC50 [1] is on record?
Answer: 1750 nM

Question: Which IC50 [1] does the source give for `O=C(Nc1cccc(-c2cnc3c(NC(=O)c4ccccc4)nccn23)c1)Nc1ccc(F)cc1F` here?
Answer: 1990 nM

Question: Which IC50 [1] does the source give for `O=C(Nc1cccc(-c2cnc3c(NC(=O)c4ccccc4)nccn23)c1)Nc1ccc(Cl)c(C(F)(F)F)c1` here?
Answer: 1410 nM

Question: With `O=C(Nc1cccc(-c2cnc3c(NC(=O)c4ccc(Cl)c(Cl)c4)nccn23)c1)Nc1ccc(F)cc1F` as the compound, how does the IC50 [1] read?
Answer: 1890 nM

Question: With `O=C(Nc1cccc(-c2cnc3c(NC(=O)c4cc(Cl)c(F)c(Cl)c4)nccn23)c1)Nc1ccc(F)cc1F` as the compound, how does the IC50 [1] read?
Answer: 390 nM

Question: What does the source list for `O=C(Nc1cccc(-c2cnc3c(NC(=O)c4cc(Cl)cc(Cl)c4)nccn23)c1)Nc1ccc(F)cc1F`?
Answer: IC50 [4]: 880 nM; IC50 (A549): 2610 nM; IC50 (NCI-H358): 4170 nM; IC50 [2]: > 12500 nM; IC50 [3]: > 12500 nM; IC50 [5]: 620 nM; IC50 [6]: 2560 nM; IC50 [1]: 60 nM; IC50 [7]: 2770 nM

Question: With `O=C(Nc1cccc(-c2cnc3c(NC(=O)c4ccc(F)c(Cl)c4)nccn23)c1)Nc1ccc(F)cc1F` as the compound, how does the IC50 [1] read?
Answer: 1550 nM

Question: Which IC50 [1] does the source give for `O=C(Nc1cccc(-c2cnc3c(NC(=O)c4ccc(Cl)c(C(F)(F)F)c4)nccn23)c1)Nc1ccc(F)cc1F` here?
Answer: 800 nM

Question: For `O=C(Nc1cccc(-c2cnc3c(NC(=O)c4cc(F)cc(F)c4)nccn23)c1)Nc1ccc(Cl)c(C(F)(F)F)c1`, which IC50 [1] is on record?
Answer: 1940 nM

Question: Which results are given for `O=C(Nc1cccc(-c2cnc3c(NC(=O)c4cc(Cl)cc(Cl)c4)nccn23)c1)c1ccc(Cl)c(C(F)(F)F)c1`?
Answer: IC50 [4]: 1810 nM; IC50 (A549): 3230 nM; IC50 (NCI-H358): 4210 nM; IC50 [2]: > 12500 nM; IC50 [3]: > 12500 nM; IC50 [5]: 830 nM; IC50 [6]: 3630 nM; IC50 [1]: 40 nM; IC50 [7]: 3610 nM

Question: For `O=C(Nc1cccc(-c2cnc3c(NC(=O)c4ccc(F)c(Cl)c4)nccn23)c1)Nc1ccc(Cl)c(C(F)(F)F)c1`, which IC50 [1] is on record?
Answer: 1280 nM

Question: With `O=C(Nc1cccc(-c2cnc3c(NC(=O)c4cc(F)cc(F)c4)nccn23)c1)Nc1ccc(F)cc1F` as the compound, how does the IC50 [1] read?
Answer: 5820 nM

Question: Which IC50 [1] does the source give for `O=C(Nc1cccc(-c2cnc3c(NC(=O)c4cccc(Cl)c4Cl)nccn23)c1)Nc1ccc(F)cc1F` here?
Answer: 170 nM

Question: For `O=C(Nc1cccc(-c2cnc3c(NC(=O)c4ccc(OC(F)(F)F)cc4)nccn23)c1)Nc1ccc(F)cc1F`, which IC50 [1] is on record?
Answer: 3790 nM

Question: For `Cc1ccc(C(=O)Nc2nccn3c(-c4cccc(NC(=O)Nc5ccc(F)cc5F)c4)cnc23)cc1Cl`, which IC50 [1] is on record?
Answer: 1980 nM

Question: What does the source list for `O=C(Nc1cccc(-c2cnc3c(NC(=O)c4cc(C(F)(F)F)cc(C(F)(F)F)c4)nccn23)c1)Nc1ccc(Cl)c(C(F)(F)F)c1`?
Answer: IC50 [4]: 5310 nM; IC50 (A549): 10400 nM; IC50 (NCI-H358): 7550 nM; IC50 [2]: > 12500 nM; IC50 [3]: > 12500 nM; IC50 [5]: 6350 nM; IC50 [6]: 14600 nM; IC50 [1]: 10 nM; IC50 [7]: 11600 nM

Question: With `Cc1ccc(C(=O)Nc2nccn3c(-c4cccc(NC(=O)Nc5ccc(Cl)c(C(F)(F)F)c5)c4)cnc23)cc1Cl` as the compound, how does the IC50 [1] read?
Answer: 1160 nM

Question: Which IC50 [1] does the source give for `Cc1cc(C)cc(C(=O)Nc2nccn3c(-c4cccc(NC(=O)Nc5ccc(F)cc5F)c4)cnc23)c1` here?
Answer: 120 nM

Question: For `COc1ccc(NC(=O)Nc2cccc(-c3cnc4c(N)nccn34)c2)cc1`, which IC50 [1] is on record?
Answer: 3000 nM

Question: For `O=C(Nc1cccc(-c2cnc3c(NC(=O)c4cccc(C(F)(F)F)c4)nccn23)c1)Nc1ccc(F)cc1F`, which IC50 [1] is on record?
Answer: 440 nM

Question: With `O=C(Nc1cccc(-c2cnc3c(NC(=O)c4ccc(C(F)(F)F)cc4)nccn23)c1)Nc1ccc(F)cc1F` as the compound, how does the IC50 [1] read?
Answer: 2730 nM

Question: For `O=C(Nc1cccc(-c2cnc3c(NC(=O)c4cc(Cl)cc(Cl)c4)nccn23)c1)Nc1ccc(Cl)c(C(F)(F)F)c1`, which IC50 [4] is on record?
Answer: 9510 nM

Question: And the IC50 (A549)?
Answer: 8440 nM

Question: And the IC50 (NCI-H358)?
Answer: 8580 nM

Question: And the IC50 [2]?
Answer: > 12500 nM

Question: And the IC50 [3]?
Answer: > 12500 nM

Question: And the IC50 [5]?
Answer: 10000 nM

Question: What about the IC50 [6] of the same compound?
Answer: 8010 nM

Question: What about the IC50 [1] of the same compound?
Answer: 30 nM

Question: And the IC50 [7]?
Answer: 11600 nM

Question: For `O=C(Nc1cccc(-c2cnc3c(NC(=O)c4cccc(OC(F)(F)F)c4)nccn23)c1)Nc1ccc(F)cc1F`, which IC50 [1] is on record?
Answer: 950 nM

Question: With `CCCS(=O)(=O)Nc1ccc(F)c(C(=O)c2c[nH]c3ncc(-c4ccc(Cl)cc4)cc23)c1F` [VEMURAFENIB] as the compound, how does the IC50 [1] read?
Answer: 370 nM
